High-throughput results (PubChem BioAssay)
Sampled rows, rich in hits. Any-hit rate of the full collection: about 2.5%.
MC4R antag cAMP: blocks human MC4R cAMP signaling; P32245; MC4R-expressing cells, MTII-stimulated cAMP, LANCE TR-FRET; inhibition, % at 6.5 µM; 0.48% of 360,000 active; AID 540295;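 active means inhibition above its plate's cutoff, the mean of tested wells on that plate plus 3 SD, cut at about 29% in these data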;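 further: 0% = Melanotan II alone and 100% = Melanotan II plus saturating MCL0020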
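System: U2OS-MC4R stable cell line; Technique: Eu-cAMP/anti-cAMP TR-FRET, emission 671 nm; Repeats: single well per compound; Also added: Melanotan II; Dosing: one concentration, 6.5 µM nominal; Schedule: 30-min compound, 1-h challenge, 1-h detection, room temperature.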
sPLA2-III inh: Inhibits HGIII-sPLA2 liposome hydrolysis, primary screen | Q9NZ20 | QFRET BODIPY PC-A2 liposome hydrolysis, fluorescence | inhibition, % at 12.2 µM | 0.56% of 370,000 active;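 active means inhibition above mean plus 3 SD of compounds lying within the high and low control bounds, cut at about 19% in these data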;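 further: 0% = median of test compound wells and 100% = no enzyme DMSO wells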
MC4R ag barr: human MC4R agonism via beta-arrestin; U2OS MC4R beta-arrestin complementation, luminescence; percent of melanotan II response, DMSO zero; AID 540308; activation, % at 8.9 µM; 0.98% of 360,000 active;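 active means activation above a per-plate cutoff, the mean activation of sample wells on that plate plus 3 SD, cut at about 8% in these data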
Exocytosis inh: lytic granule exocytosis inhibition. inhibition, % at 10 µM. 0.66% of 360,000 active. AID 651702. TALL-104 LAMP-1 surface exposure, flow cytometry; cells stimulated with thapsigargin and PMA;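 active means inhibition above about 55%, limit read from the data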
Bfl-1 A1 inh: inhibitors of the anti-apoptotic protein A1, read as caspase activation; MEF A1-2A-BIM cells, Caspase-Glo 3/7 luminescence, 3 h; percent of clofoctol response, vehicle zero; caspase activation, % (concentration not given with the values); 0.066% of 330,000 active; AID 2462;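 active means over half of replicate activation scores above 10%, or exactly half above 10 with the replicate mean above 10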
NTR1 agonist: NTR1 (human) agonism. P30989. NTR1-U2OS beta-arrestin-GFP spot imaging, agonist mode. activation, % at 20 µM. 0.17% of 330,000 active. AID 493036;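 active means activation at or above 40% of the spot to cytoplasm intensity ratio, with at least 20 cells analyzed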;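 further: 0% = DMSO without peptide and 100% = 100 nM NTR1 peptide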
hGIII sPLA2 conf: human GIII-sPLA2 inhibition, confirmation. inhibition, % at 12.2 µM. shares compounds with sPLA2-III inh. recombinant hGIII-sPLA2, BODIPY PC-A2 QFRET fluorescence. 34% of 2,000 active. AID 743280;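 active means mean inhibition across triplicates above the hit cutoff set in the earlier primary screen, cut at about 19% in these data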;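 further: 0% = enzyme with DMSO and 100% = DMSO wells lacking enzyme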
535nm interf: 535nm fluorescence interference, HGIII-sPLA2 counter-screen. shares compounds with sPLA2-III inh. BODIPY FL product fluorescence interference, QFRET. inhibition, % at 12.2 µM. 8.5% of 2,000 active;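 active means average inhibition above the solvent-only control mean plus 3 SD, cut at about 6% in these data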;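 further: 0% = DMSO with substrate plus product and 100% = DMSO with substrate alone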
535nm interf DR: counter-screen for HGIII-sPLA2 inhibitors: 535nm fluorescence interference, dose response | BODIPY FL product fluorescence interference, cell-free | 240 tested, under 10 active | IC50, µM | shares compounds with sPLA2-III inh;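 active means IC50 at or below 10 µM; inactive means IC50 above 10 µM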
An asterisk follows results filed as active; . = no result shown.

SMILES	MC4R antag cAMP	sPLA2-III inh	MC4R ag barr	Exocytosis inh	Bfl-1 A1 inh	NTR1 agonist	hGIII sPLA2 conf	535nm interf	535nm interf DR
CN(C)c1ccc(/C=C/c2cc[n+](C)c3ccccc23)cc1	-35	26*	-5	-15	.	.	33*	-14	>122
CC(C)Oc1ccc(C2(C#N)CC[N+](C)(C)CC2)cc1	4	22*	-1	-3	1	0	-2	-4	.
C[C@@H]1CN([C@@H](C)CO)C(=O)CCCn2nncc2CO[C@@H]1CN(C)C(=O)Oc1cccc2ccccc12	13	1	1	-8	.	.	.	.	.
C[n+]1c(-c2ccccc2)sc2ccccc21	-1	-9	1	2	0	3	.	.	.
CN(C)c1ccc(/C=C/C=C/c2sc3ccccc3[n+]2C)cc1	3	21*	-2	-24	1	2	41*	-15	>122
